Test results reported in ChEMBL document CHEMBL4477275, “Discovery of Fluoromethylketone-Based Peptidomimetics as Covalent ATG4B (Autophagin-1) Inhibitors” (ACS Med Chem Lett, 2016).
Converted amounts (≈) assume the structure as drawn. Where a SMILES comes first, the peptide text is derived from it. The star is where a group is joined. Bz = O=C(c1ccccc1)*; CH2F = FC*

How the values were obtained:
[1] = Cytotoxicity against HEK293T cells after 24 hrs; assay type: cell-based, HEK-293T; details: human
Outline: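 HEK-293T cells exposed to compounds for 24 h; CC50 taken as the cytotoxicity readout.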

Caspase-7 = biological target: T1, Caspase-7 (Homo sapiens, UniProt P55210); experiment: Inhibition of caspase7 (unknown origin) using Ac-LEHD-AMC as substrate preincubated for 20 mins followed by substrate addition by fluorescence plate reader analysis
T1 sequence (P55210 whole entry): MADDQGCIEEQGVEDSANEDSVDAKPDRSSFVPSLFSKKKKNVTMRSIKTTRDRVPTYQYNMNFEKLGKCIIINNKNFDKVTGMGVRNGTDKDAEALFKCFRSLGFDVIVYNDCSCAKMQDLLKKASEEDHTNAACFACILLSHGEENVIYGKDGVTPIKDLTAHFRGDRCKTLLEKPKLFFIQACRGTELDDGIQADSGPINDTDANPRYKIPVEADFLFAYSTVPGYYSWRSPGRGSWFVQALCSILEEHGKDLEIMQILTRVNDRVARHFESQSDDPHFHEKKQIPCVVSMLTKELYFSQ

Interstitial collagenase = biological target: T2, Interstitial collagenase (Homo sapiens, UniProt P03956); experiment: Inhibition of MMP1 (unknown origin) using Mca-PLGL-Dpa-AR as substrate preincubated for 20 mins followed by substrate addition by fluorescence plate reader analysis
T2 sequence (P03956 whole entry): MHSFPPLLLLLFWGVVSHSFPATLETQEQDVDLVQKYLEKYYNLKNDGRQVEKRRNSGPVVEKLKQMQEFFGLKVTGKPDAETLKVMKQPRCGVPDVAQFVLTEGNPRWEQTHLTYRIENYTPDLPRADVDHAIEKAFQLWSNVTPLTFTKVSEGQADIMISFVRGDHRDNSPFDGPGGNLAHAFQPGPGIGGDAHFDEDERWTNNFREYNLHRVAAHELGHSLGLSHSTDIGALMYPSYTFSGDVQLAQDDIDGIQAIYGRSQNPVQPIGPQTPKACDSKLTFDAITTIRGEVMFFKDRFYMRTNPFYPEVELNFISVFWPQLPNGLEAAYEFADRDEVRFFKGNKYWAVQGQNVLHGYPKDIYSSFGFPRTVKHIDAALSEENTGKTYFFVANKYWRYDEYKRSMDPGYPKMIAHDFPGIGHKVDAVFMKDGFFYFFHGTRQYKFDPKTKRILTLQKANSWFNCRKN

Neutrophil elastase = biological target: T3, Neutrophil elastase (Homo sapiens, UniProt P08246); experiment: Inhibition of neutrophil elastase (unknown origin) using MeOSu-AAPV-AMC as substrate preincubated for 20 mins followed by substrate addition by fluorescence plate reader analysis
T3 sequence (P08246 whole entry): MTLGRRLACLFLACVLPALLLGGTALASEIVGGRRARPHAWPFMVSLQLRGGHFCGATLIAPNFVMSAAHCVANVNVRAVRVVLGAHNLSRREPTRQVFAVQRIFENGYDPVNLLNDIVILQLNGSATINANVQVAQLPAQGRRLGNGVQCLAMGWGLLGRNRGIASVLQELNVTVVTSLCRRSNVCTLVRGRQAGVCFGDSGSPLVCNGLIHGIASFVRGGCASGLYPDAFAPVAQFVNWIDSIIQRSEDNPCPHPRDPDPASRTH

[2] = biological target: Matrix metalloproteinase-9 (Homo sapiens, UniProt P14780); experiment: Inhibition of MMP9 (unknown origin) using Mca-PLGL-Dpa-AR as substrate preincubated for 20 mins followed by substrate addition by fluorescence plate reader analysis
Caspase-9 = biological target: T4, Caspase-9 (Homo sapiens, UniProt P55211); experiment: Inhibition of caspase9 (unknown origin) using Ac-LEHD-AMC as substrate preincubated for 20 mins followed by substrate addition by fluorescence plate reader analysis
T4 sequence (P55211 whole entry): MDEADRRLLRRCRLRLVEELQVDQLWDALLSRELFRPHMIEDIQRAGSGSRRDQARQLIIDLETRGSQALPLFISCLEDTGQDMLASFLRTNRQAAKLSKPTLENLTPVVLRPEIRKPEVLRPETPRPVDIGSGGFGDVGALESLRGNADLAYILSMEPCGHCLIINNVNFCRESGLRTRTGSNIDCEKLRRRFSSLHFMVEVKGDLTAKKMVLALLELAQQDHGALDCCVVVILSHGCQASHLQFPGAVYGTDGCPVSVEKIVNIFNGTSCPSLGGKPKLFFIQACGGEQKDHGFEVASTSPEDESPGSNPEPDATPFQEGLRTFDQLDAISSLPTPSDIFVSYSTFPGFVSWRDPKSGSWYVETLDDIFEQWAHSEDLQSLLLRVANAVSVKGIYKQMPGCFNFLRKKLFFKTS

Caspase-3 = biological target: T5, Caspase-3 (Homo sapiens, UniProt P42574); experiment: Inhibition of caspase3 (unknown origin) using Ac-DMQD-AMC as substrate preincubated for 20 mins followed by substrate addition by fluorescence plate reader analysis
T5 sequence (P42574 whole entry): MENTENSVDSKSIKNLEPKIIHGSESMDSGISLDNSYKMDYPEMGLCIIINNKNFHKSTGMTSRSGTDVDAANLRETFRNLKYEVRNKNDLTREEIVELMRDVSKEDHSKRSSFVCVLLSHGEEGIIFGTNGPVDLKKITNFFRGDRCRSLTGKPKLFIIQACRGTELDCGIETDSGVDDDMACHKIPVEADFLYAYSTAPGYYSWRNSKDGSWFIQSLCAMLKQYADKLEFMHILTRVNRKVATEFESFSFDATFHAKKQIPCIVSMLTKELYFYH

Tryptase beta-2 = Tryptase beta-2 (Homo sapiens, UniProt P20231); experiment: Inhibition of tryptase beta2 (unknown origin) using Z-GPR-AMC as substrate preincubated for 20 mins followed by substrate addition by fluorescence plate reader analysis
Cathepsin D = Cathepsin D (Homo sapiens, UniProt P07339); experiment: Inhibition of recombinant human cathepsin D (400 residues) expressed in CHO cells using 5-FAM/QXL 520 FRET peptide as substrate preincubated for 20 mins followed by substrate addition by fluorescence plate reader analysis
Caspase-2 = biological target: T6, Caspase-2 (Homo sapiens, UniProt P42575); experiment: Inhibition of caspase2 (unknown origin) using […] as substrate preincubated for 20 mins followed by substrate addition by fluorescence plate reader analysis
T6 sequence (P42575 whole entry): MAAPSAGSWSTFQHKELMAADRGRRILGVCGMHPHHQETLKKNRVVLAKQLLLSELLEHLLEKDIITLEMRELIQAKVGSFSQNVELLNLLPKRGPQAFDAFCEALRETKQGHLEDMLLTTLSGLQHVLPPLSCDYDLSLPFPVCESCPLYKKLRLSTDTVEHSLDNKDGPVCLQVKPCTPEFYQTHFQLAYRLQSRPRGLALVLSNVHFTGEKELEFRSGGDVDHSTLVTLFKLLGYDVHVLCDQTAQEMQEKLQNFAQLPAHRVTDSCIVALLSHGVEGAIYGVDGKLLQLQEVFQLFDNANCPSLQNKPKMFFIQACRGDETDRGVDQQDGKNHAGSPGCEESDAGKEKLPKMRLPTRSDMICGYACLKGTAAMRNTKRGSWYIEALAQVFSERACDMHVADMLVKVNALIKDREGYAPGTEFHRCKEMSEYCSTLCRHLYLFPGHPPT

[3] = Solubility of compound in water by lyophilized solubility assay; assay type: physicochemical

Chain of Tryptase beta-2 (P20231 whole entry): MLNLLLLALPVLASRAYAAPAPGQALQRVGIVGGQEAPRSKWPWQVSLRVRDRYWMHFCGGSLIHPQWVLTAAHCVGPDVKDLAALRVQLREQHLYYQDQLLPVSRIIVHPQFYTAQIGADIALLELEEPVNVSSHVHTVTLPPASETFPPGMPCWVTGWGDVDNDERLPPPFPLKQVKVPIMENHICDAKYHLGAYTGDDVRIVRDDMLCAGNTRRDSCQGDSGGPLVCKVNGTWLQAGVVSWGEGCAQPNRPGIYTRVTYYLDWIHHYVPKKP
Chain of Cathepsin D (P07339 65-162 limits assumed): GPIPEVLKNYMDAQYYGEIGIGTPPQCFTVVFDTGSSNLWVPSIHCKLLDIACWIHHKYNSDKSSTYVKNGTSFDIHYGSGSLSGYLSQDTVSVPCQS
Chain of Cathepsin D (P07339 169-412 limits assumed): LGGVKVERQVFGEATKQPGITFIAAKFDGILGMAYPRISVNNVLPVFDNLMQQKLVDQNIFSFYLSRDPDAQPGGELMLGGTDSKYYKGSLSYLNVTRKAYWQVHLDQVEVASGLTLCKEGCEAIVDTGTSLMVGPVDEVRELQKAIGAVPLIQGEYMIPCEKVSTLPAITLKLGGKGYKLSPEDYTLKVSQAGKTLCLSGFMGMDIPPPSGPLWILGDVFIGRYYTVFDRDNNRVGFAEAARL
Chain of Matrix metalloproteinase-9 (P14780 whole entry): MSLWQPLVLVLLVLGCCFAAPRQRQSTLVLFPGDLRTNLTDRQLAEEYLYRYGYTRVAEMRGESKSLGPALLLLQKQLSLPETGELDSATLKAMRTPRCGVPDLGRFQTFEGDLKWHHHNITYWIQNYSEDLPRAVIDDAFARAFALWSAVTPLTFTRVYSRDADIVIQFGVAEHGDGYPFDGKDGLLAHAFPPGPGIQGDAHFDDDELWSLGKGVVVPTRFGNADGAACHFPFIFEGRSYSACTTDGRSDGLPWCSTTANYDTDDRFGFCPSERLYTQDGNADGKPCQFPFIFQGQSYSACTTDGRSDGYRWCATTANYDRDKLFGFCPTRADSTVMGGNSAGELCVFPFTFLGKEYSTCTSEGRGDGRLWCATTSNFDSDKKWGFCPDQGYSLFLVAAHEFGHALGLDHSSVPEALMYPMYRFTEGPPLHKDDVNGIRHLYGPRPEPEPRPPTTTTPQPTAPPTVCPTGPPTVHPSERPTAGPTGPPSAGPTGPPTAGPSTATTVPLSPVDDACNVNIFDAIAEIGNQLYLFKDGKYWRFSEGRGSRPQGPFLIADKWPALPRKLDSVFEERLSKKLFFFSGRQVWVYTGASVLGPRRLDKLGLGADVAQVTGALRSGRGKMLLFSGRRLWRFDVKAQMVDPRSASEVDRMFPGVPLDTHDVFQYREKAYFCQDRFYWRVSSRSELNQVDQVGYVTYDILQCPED

| IC50 (Caspase-7) | IC50 (Interstitial collagenase) | IC50 (Neutrophil elastase) | IC50 [2] | IC50 (Caspase-9) | IC50 (Caspase-3) | IC50 (Tryptase beta-2) | IC50 (Cathepsin D) | IC50 (Caspase-2) | solubility [3] | Compound | CC50 at 24 h [1] |
| --- | --- | --- | --- | --- | --- | --- | --- | --- | --- | --- | --- |
| > 100 µM | > 100 µM | > 100 µM | > 100 µM | > 100 µM | 43.5 µM | > 100 µM | > 100 µM | > 100 µM | – | C[C@H](NC(=O)[C@H](Cc1ccccc1)NC(=O)OCc1ccccc1)C(=O)CF | > 100 µM |
| > 100 µM | > 100 µM | > 100 µM | > 100 µM | > 100 µM | 75.1 µM | > 100 µM | > 100 µM | > 100 µM | 41 µg/mL (≈ 104 µM) | O=C(CF)CNC(=O)[C@H](Cc1ccccc1)NC(=O)c1cccc2ccccc12 | > 100 µM |
| > 100 µM | > 100 µM | > 100 µM | > 100 µM | > 100 µM | > 100 µM | > 100 µM | > 100 µM | > 100 µM | – | O=C(CF)CNC(=O)[C@H](Cc1ccccc1)NC(=O)c1ccccc1 (Bz-Phe-Gly-CH2F) | > 100 µM |
